Test results published in ChEMBL document CHEMBL5346944, “Development of a 2,4-Diaminothiazole Series for the Treatment of Human African Trypanosomiasis Highlights the Importance of Static-Cidal Screening of Analogues” (J Med Chem, 2023).
The source made the active and inactive calls. The rule behind the calls is not given here.

Legend:
Trypanosoma brucei [1] = test: Antiparasitic activity against bloodstream-stage Trypanosoma brucei measured after 73 hrs by resazurin assay; format: functional, organism-based
[2] = Cmax in NMRI mouse at 10 mg/kg, po by UPLC-MS/MS analysis; format: ADME, organism-based; design: dose 10 mg/kg, route po; conditions: in vivo
Outline: (§1)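 Oral gavage at 10 mg kg-1 free base in 10% DMSO/40% PEG400/50% water, 5 mL kg-1, to female NMRI mice (n = 3) or Sprague-Dawley rats. Blood drawn at 5, 15, 30 min and 1, 2, 4, 6, 8 h, mixed with two volumes of water, measured by UPLC-MS/MS. Parameters taken from the mean blood concentration–time curve.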

[3] = Tmax in NMRI mouse at 10 mg/kg, po by UPLC-MS/MS analysis; format: ADME, organism-based; conditions: in vivo; outline: as §1
[4] = AUC in NMRI mouse at 10 mg/kg, po by UPLC-MS/MS analysis; format: ADME, organism-based; design: dose 10 mg/kg, route po; conditions: in vivo; outline: as §1
[5] = Cmax in NMRI mouse at 10 mg/kg, ip by UPLC-MS/MS analysis; format: ADME, organism-based; design: dose 10 mg/kg, route ip; conditions: in vivo
Outline: (§2)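 Female NMRI or HRN mice (n = 3) given a single IP dose of 10 mg kg-1 free base in 5% DMSO/40% PEG400/55% water or 15% solutol/85% water, 10 mL kg-1. Blood sampled at 5, 15, 30 min and 1, 2, 4, 6, 8 h, diluted with two volumes of water, assayed by UPLC-MS/MS. PK parameters derived from the mean blood concentration–time curve.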

[6] = Tmax in NMRI mouse at 10 mg/kg, ip by UPLC-MS/MS analysis; format: ADME, organism-based; conditions: in vivo; outline: as §2
[7] = AUC in NMRI mouse at 10 mg/kg, […] by UPLC-MS/MS analysis; format: ADME, organism-based; design: dose 10 mg/kg; conditions: in vivo; outline: as §2
[8] = Cmax in HRN mouse at 10 mg/kg, ip by UPLC-MS/MS analysis; format: ADME, organism-based; design: dose 10 mg/kg, route ip; conditions: in vivo; outline: as §2
[9] = Tmax in HRN mouse at 10 mg/kg, ip by UPLC-MS/MS analysis; format: ADME, organism-based; conditions: in vivo; outline: as §2
[10] = AUC in HRN mouse at 10 mg/kg, […] by UPLC-MS/MS analysis; format: ADME, organism-based; design: dose 10 mg/kg; conditions: in vivo; outline: as §2
[11] = test system: Trypanosoma brucei brucei; test: Antiparasitic activity against Trypanosoma brucei brucei S427 injected in NMRI mouse assessed as cure by measuring reduction in parasitemia at 10 mg/kg, ip twice daily for 4 days by stage I efficacy study; format: functional; design: scale not given: the % may be the effect or the level left; conditions: time 4 day
Outline: (§3)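 Female NMRI mice (3–5 per group) infected IP with 1 × 10^4 bloodstream T. b. brucei S427 from cryopreserved stabilate diluted in Hanks' balanced salt solution with glucose. Dosed IP twice daily, days 3–6, in 5% DMSO/40% PEG400/55% water, 10 mL kg-1, prepared fresh daily. Parasitemia followed to day 30; untreated control group of three mice.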

[12] = test system: Trypanosoma brucei brucei; test: Antiparasitic activity against Trypanosoma brucei brucei S427 injected in NMRI mouse assessed as cure by measuring reduction in parasitemia at 10 mg/kg, ip twice daily for 4 days measured upto 30 days by stage I efficacy study; format: functional, organism-based; conditions: time 4.0 day; outline: as §3
[13] = Permeability across blood brain barrier in NMRI mouse stage 2 CNS model; format: ADME; conditions: read-out: BBR
Outline: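 Female NMRI mice (n = 3) received a 10 mg kg-1 IV bolus in 15% solutol. At 30 min, under terminal isoflurane anesthesia, blood was taken by cardiac puncture and the brain removed. Both were quantified by UPLC-MS/MS; brain (ng g-1) divided by blood (ng mL-1) per mouse gives the brain:blood ratio.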

[14] = Fraction unbound in NMRI mouse brain stage 2 CNS model; format: ADME
[15] = Metabolic stability in CD1 mouse liver microsomes assessed as intrinsic clearance by UPLC-MS/MS analysis; format: ADME
Outline: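 Compound at 0.5 μM incubated with female CD1 mouse liver microsomes (0.5 mg mL-1, 50 mM potassium phosphate pH 7.4). Reaction started with excess NADPH. Aliquots taken at 0, 3, 6, 9, 15, 30 min and quenched in acetonitrile with internal standard, then analysed by UPLC-MS/MS.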

[16] = Fraction unbound in NMRI mouse; format: ADME
[17] = Drug metabolism in mouse liver microsomes assessed as retention time of 4-hydroxycyclohexyl metabolite at 0.5 to 5 uM for 60 mins by LC-MS analysis; format: ADME, Microsome; conditions: 1 h, dose 0.5-5 µM
Outline: (§4)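 Mouse liver microsomes incubated with compound at 0.5 and 5 μM for 60 min. Oxidized metabolites (m/z 354) detected and their retention times recorded by LC–MS.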

[18] = Drug metabolism in mouse liver microsomes assessed as retention time of 3-hydroxycyclohexyl metabolite at 0.5 to 5 uM for 60 mins by LC-MS analysis; format: ADME, Microsome; conditions: 1 h, dose 0.5-5 µM; outline: as §4
Trypanosoma brucei [19] = test: Antiparasitic activity against bloodstream-form Trypanosoma brucei in presence of 5% Co2 incubated for 69 hrs followed by resazurin addition further incubated for 4 hrs; format: functional, organism-based
[20] = Antiproliferative activity against human MRC5 cells in presence of 5% Co2 incubated for 69 hrs followed by resazurin addition further incubated for 4 hrs; format: toxicity, cell-based
[21] = Selectivity index, ratio of EC50 for human MRC-5 cells to EC50 for bloodstream-form Trypanosoma brucei; format: toxicity; conditions: read-out: Selectivity Index
Trypanosoma brucei [22] = test: Antiparasitic activity against bloodstream-form Trypanosoma brucei assessed as cidal in presence of 5% Co2 at > 5.6 uM incubated for 24 hrs by static-cidal assay; format: functional, organism-based
Trypanosoma brucei [23] = test: Antiparasitic activity against bloodstream-form Trypanosoma brucei assessed as static in presence of 5% Co2 at < 5.6 uM incubated for 24 hrs by static-cidal assay; format: functional, organism-based
[24] = Toxicity in mouse assessed as tolerability at 20 mg/kg, ip; format: organism-based; conditions: in vivo

EC50 (Trypanosoma brucei [1]): 110 nM
Cmax [2]: 33 ng/mL
Tmax [3]: 30 min
AUC [4]: 5700 ng·h/mL
Cmax [5]: 830 ng/mL
Tmax [6]: 15 min
AUC [7]: 66000 ng·h/mL
Cmax [8]: 3800 ng/mL
Tmax [9]: 30 min
AUC [10]: 1000 µg·h/mL
Kp [13]: 3.3
fraction unbound [14]: 0.006
CLH [15]: 15 mL/min/g
fraction unbound [16]: 0.0063
Retention_time [17]: 3.43 min
Retention_time [18]: 3.86 min
EC50 (Trypanosoma brucei [19]): 110 nM
Structure (SMILES): Nc1nc(NC2CCCCC2)sc1C(=O)c1c(F)cccc1F
Activity [11]: 100%
Activity [12]: Active
EC50 at 69 h [20]: 1200 nM
selectivity ratio [21]: 11
Activity (Trypanosoma brucei [22]): Active
Activity (Trypanosoma brucei [23]): Active
Activity [24]: Toxic
